Laboratory results: ChEMBL document CHEMBL1153124, “5-Lipoxygenase-activating protein inhibitors. Part 2: 3-{5-((S)-1-Acetyl-2,3-dihydro-1H-indol-2-ylmethoxy)-3-tert-butylsulfanyl-1-[4-(5-methoxy-pyrimidin-2-yl)-benzyl]-1H-indol-2-yl}-2,2-dimethyl-propionic acid (AM679)--a potent FLAP inhibitor” (Bioorg Med Chem Lett, 2010)

Assays:
[1] = target: T1, Arachidonate 5-lipoxygenase-activating protein (Homo sapiens, UniProt P20292); assay: Binding affinity to FLAP in human PMN derived membrane; assay type: cell membranes
T1 sequence (P20292 whole entry): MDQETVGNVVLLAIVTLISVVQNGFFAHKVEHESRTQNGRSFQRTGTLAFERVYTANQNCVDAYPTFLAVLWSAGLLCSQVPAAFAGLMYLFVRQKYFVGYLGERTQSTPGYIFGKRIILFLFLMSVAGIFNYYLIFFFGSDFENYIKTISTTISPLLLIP
Procedure, shortened: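 FLAP binding measured in membranes derived from human polymorphonuclear leukocytes (PMN). IC50 values are the average of n ≥ 3.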

[2] = Inhibition of LTB4 production in calcium ionophore A23187 treated human leukocytes; assay type: functional, cell-based; conditions: Leukocyte
Procedure, shortened: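 Human leukocytes challenged with calcium ionophore; LTB4 produced by the cells was measured. IC50 is the average of n ≥ 3.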

Blood = assay: Inhibition of LTB4 production in calcium ionophore treated A23187 human whole blood after 15 mins; assay type: functional, tissue-based; conditions: 0.25 h
CYP3A4 = CYP3A4 (Homo sapiens, UniProt P08684); assay: Inhibition of CYP3A4 at 10 uM; assay type: ADME
[3] = Bioavailability in rat at 10 mg/kg; assay type: ADME, organism-based; conditions: in vivo
Procedure, shortened: (§1)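 Rat, oral dosing at 10 mg/kg given as the sodium carboxylate salt. Read-outs: F, clearance, Cmax, AUC and half-life.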

CYP2C9 = CYP2C9 (Homo sapiens, UniProt P11712); assay: Inhibition of CYP2C9 at 10 uM; assay type: ADME
[4] = AUC in rat at 10 mg/kg, po; assay type: ADME, organism-based; design: dose 10 mg/kg, route oral; conditions: plasma; procedure, shortened: as §1
[5] = Clearance in rat at 10 mg/kg, po; assay type: ADME, organism-based; design: dose 10 mg/kg, route oral; conditions: in vivo; procedure, shortened: as §1
[6] = Cmax in rat at 10 mg/kg, po; assay type: ADME, organism-based; design: dose 10 mg/kg, route oral; conditions: in vivo; procedure, shortened: as §1
Cytochrome P450 2C9 = Cytochrome P450 2C9 (Homo sapiens, UniProt P11712); assay: Inhibition of CYP2C9; assay type: ADME
Sequence of Cytochrome P450 2C9 (P11712 whole entry): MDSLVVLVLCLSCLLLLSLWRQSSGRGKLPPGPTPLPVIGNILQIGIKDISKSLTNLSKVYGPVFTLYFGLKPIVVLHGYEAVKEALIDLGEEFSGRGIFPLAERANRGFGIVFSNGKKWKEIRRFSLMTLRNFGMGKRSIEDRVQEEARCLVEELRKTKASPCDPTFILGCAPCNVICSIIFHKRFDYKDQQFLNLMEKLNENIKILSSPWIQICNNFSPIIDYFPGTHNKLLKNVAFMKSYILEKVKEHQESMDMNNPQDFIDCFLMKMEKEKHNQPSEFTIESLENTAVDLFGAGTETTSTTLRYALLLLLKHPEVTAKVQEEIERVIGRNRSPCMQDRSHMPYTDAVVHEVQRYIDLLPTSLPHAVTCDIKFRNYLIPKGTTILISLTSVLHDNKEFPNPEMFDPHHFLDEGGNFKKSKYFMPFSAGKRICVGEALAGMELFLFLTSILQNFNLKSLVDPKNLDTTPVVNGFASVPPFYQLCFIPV

Sequence of CYP2C9 (P11712 whole entry): as above
Sequence of CYP3A4 (P08684 whole entry): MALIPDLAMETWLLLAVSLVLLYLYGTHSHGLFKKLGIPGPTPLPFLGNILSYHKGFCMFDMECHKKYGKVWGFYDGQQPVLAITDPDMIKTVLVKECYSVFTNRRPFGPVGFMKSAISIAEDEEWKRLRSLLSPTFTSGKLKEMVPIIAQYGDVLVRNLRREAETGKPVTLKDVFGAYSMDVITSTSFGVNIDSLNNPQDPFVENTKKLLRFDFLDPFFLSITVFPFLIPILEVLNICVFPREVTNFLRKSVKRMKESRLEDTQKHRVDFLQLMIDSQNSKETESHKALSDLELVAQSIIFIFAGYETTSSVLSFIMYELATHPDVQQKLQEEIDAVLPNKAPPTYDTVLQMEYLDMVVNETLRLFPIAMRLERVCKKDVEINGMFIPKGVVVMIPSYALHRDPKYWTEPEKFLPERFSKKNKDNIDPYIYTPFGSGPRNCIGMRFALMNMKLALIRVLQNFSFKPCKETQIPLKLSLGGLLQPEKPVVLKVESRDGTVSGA

Structure (SMILES)	IC50 [1]	IC50 [2]	IC50 (Blood)	further results
CC(C)(C)Sc1c(CC(C)(C)C(=O)O)n(Cc2ccc(Cl)cc2)c2ccc(OCC(O)c3ccc(F)cc3)cc12 (stereo not drawn)	19 nM	7 nM	469 nM	–
CC(=O)N1c2ccccc2C[C@H]1COc1ccc2c(c1)cc(CC(C)(C)C(=O)O)n2Cc1ccc(Cl)cc1	218 nM	12.9 nM	31500 nM	–
CC(C)(C)Sc1c(CC(C)(C)C(=O)O)n(Cc2ccc(Cl)cc2)c2ccc(OC[C@@H]3CCC(=O)N3)cc12	616 nM	108 nM	9020 nM	–
CC(C)(C)Sc1c(CC(C)(C)C(=O)O)n(Cc2ccc(Cl)cc2)c2ccc(OC[C@@H]3CCCN3)cc12	> 10000 nM	2780 nM	–	–
CC(=O)N[C@H](COc1ccc2c(c1)c(SC(C)(C)C)c(CC(C)(C)C(=O)O)n2Cc1ccc(Cl)cc1)c1ccccc1	581 nM	72 nM	23100 nM	–
CC(=O)N1c2ccccc2C[C@H]1COc1ccc2c(c1)c(C(=O)c1ccccc1)c(CC(C)(C)C(=O)O)n2Cc1ccc(Cl)cc1	> 10000 nM	263 nM	63100 nM	–
COc1ccc(-c2ccc(Cn3c(CC(C)(C)C(=O)O)c(SC(C)(C)C)c4cc(OC[C@@H]5Cc6ccccc6N5C(C)=O)ccc43)cc2)nn1	3.2 nM	12.6 nM	1110 nM	–
CC(C)(C)Sc1c(CC(C)(C)C(=O)O)n(Cc2ccc(Cl)cc2)c2ccc(OC[C@@H]3Cc4ccccc4N3)cc12	85 nM	4.1 nM	1430 nM	–
CC(=O)N1c2ccccc2C[C@H]1COc1ccc2c(c1)c(C(=O)C(C)(C)C)c(CC(C)(C)C(=O)O)n2Cc1ccc(Cl)cc1	19 nM	1.3 nM	521 nM	–
CC(C)(C)Sc1c(CC(C)(C)C(=O)O)n(Cc2ccc(Cl)cc2)c2ccc(OCC(=O)c3ccc(F)cc3)cc12	13 nM	769 nM	11800 nM	–
CC(C)(C)OC(=O)N1c2ccccc2C[C@H]1COc1ccc2c(c1)c(SC(C)(C)C)c(CC(C)(C)C(=O)O)n2Cc1ccc(Cl)cc1	1100 nM	106 nM	–	–
CC(=O)N1c2ccccc2C[C@H]1COc1ccc2c(c1)c(SC(C)(C)C)c(CC(C)(C)C(=O)O)n2Cc1ccc(-c2ccc(F)cn2)cc1	1.7 nM	0.5 nM	235 nM	–
CC(C)(C)Sc1c(CC(C)(C)C(=O)O)n(Cc2ccc(Cl)cc2)c2ccc(OC[C@@H]3CCCN3S(C)(=O)=O)cc12	441 nM	30 nM	4300 nM	–
CC(C)C(=O)N1CCC[C@H]1COc1ccc2c(c1)c(SC(C)(C)C)c(CC(C)(C)C(=O)O)n2Cc1ccc(Cl)cc1	186 nM	51 nM	5660 nM	–
CC(=O)N1CCC[C@H]1COc1ccc2c(c1)c(SC(C)(C)C)c(CC(C)(C)C(=O)O)n2Cc1ccc(Cl)cc1	6 nM	16 nM	403 nM	inhibition at 10 µM (CYP3A4): 64%; bioavailability [3]: 10%; inhibition at 10 µM (CYP2C9): 93%; AUC [4]: 1200 ng·h/mL; CL/F [5]: 20 mL/min/kg
CCC(=O)N1CCC[C@H]1COc1ccc2c(c1)c(SC(C)(C)C)c(CC(C)(C)C(=O)O)n2Cc1ccc(Cl)cc1	4 nM	1.5 nM	307 nM	–
CC(C)(C)Sc1c(CC(C)(C)C(=O)O)n(Cc2ccc(Cl)cc2)c2ccc(OCC(N)=O)cc12	38 nM	28 nM	2140 nM	–

Structure (SMILES)	IC50 [1]	IC50 [2]	IC50 (Blood)	further results
CC(=O)N1c2ccccc2C[C@H]1COc1ccc2c(c1)c(CC(C)C)c(CC(C)(C)C(=O)O)n2Cc1ccc(Cl)cc1	35 nM	0.5 nM	200 nM	inhibition at 10 µM (CYP3A4): > 80%; inhibition at 10 µM (CYP2C9): > 80%
CC(C)(C)OC(=O)N1c2ccccc2C[C@@H]1COc1ccc2c(c1)c(SC(C)(C)C)c(CC(C)(C)C(=O)O)n2Cc1ccc(Cl)cc1	> 10000 nM	102 nM	12300 nM	–
CC(=O)N1c2ccccc2C[C@H]1COc1ccc2c(c1)c(C(=O)C(C)C)c(CC(C)(C)C(=O)O)n2Cc1ccc(Cl)cc1	20.6 nM	20.6 nM	4900 nM	–
CC(=O)N1c2ccccc2C[C@H]1COc1ccc2c(c1)c(SC(C)(C)C)c(CC(C)(C)C(=O)O)n2Cc1ccc(Cl)cc1	1.4 nM	0.5 nM	169 nM	inhibition at 10 µM (CYP3A4): 80%; bioavailability [3]: 11%; inhibition at 10 µM (CYP2C9): 96%; Cmax [6]: 270 nM; CL/F [5]: 25 mL/min/kg
CC(C)(C)Sc1c(CC(C)(C)C(=O)O)n(Cc2ccc(Cl)cc2)c2ccc(OC[C@@H]3CCCN3C(=O)C3CC3)cc12	50 nM	8 nM	885 nM	–
CC(C)(C)Sc1c(CC(C)(C)C(=O)O)n(Cc2ccc(Cl)cc2)c2ccc(OC[C@@H]3CCCN3C(=O)c3ccccc3)cc12	1340 nM	110 nM	22300 nM	–
CC(C)(C)OC(=O)N1CCC[C@@H]1COc1ccc2c(c1)c(SC(C)(C)C)c(CC(C)(C)C(=O)O)n2Cc1ccc(Cl)cc1	1810 nM	193 nM	67800 nM	–
CC(C)(C)OC(=O)N1CCC[C@H]1COc1ccc2c(c1)c(SC(C)(C)C)c(CC(C)(C)C(=O)O)n2Cc1ccc(Cl)cc1	1110 nM	29 nM	17200 nM	–
CC(=O)N1c2ccccc2C[C@H]1COc1ccc2c(c1)c(Cc1ccccc1)c(CC(C)(C)C(=O)O)n2Cc1ccc(Cl)cc1	15.2 nM	1.5 nM	428 nM	inhibition at 10 µM (CYP3A4): > 80%; inhibition at 10 µM (CYP2C9): > 80%
CC(=O)N1c2ccccc2C[C@H]1COc1ccc2c(c1)c(CCC(C)(C)C)c(CC(C)(C)C(=O)O)n2Cc1ccc(Cl)cc1	4.7 nM	4.2 nM	405 nM	inhibition at 10 µM (CYP3A4): > 80%; inhibition at 10 µM (CYP2C9): > 80%
CC(=O)N1c2ccccc2C[C@H]1COc1ccc2c(c1)c([S+]([O-])C(C)(C)C)c(CC(C)(C)C(=O)O)n2Cc1ccc(Cl)cc1 (stereo partly drawn)	74 nM	335 nM	23200 nM	–
CC(=O)N1c2ccccc2C[C@H]1COc1ccc2c(c1)c(S(=O)(=O)C(C)(C)C)c(CC(C)(C)C(=O)O)n2Cc1ccc(Cl)cc1	4.5 nM	19 nM	1740 nM	–
COc1nc(-c2ccc(Cn3c(CC(C)(C)C(=O)O)c(SC(C)(C)C)c4cc(OC[C@@H]5Cc6ccccc6N5C(C)=O)ccc43)cc2)cs1	2.5 nM	0.6 nM	573 nM	–
COc1ccc(-c2ccc(Cn3c(CC(C)(C)C(=O)O)c(SC(C)(C)C)c4cc(OC[C@@H]5Cc6ccccc6N5C(C)=O)ccc43)cc2)cn1	9.3 nM	1.8 nM	276 nM	–
COc1ccc(-c2ccc(Cn3c(CC(C)(C)C(=O)O)c(SC(C)(C)C)c4cc(OC[C@@H]5Cc6ccccc6N5C(C)=O)ccc43)cc2)nc1	3.8 nM	0.5 nM	373 nM	–
CC(=O)N1c2ccccc2C[C@H]1COc1ccc2c(c1)c(C(=O)C(C)(C)C)c(CC(C)(C)C(=O)[O-])n2Cc1ccc(Cl)cc1.[Na+]	–	–	–	bioavailability [3]: 7%; Cmax [6]: 270 nM
CC(C)(C)Sc1c(CC(C)(C)C(=O)O)n(Cc2ccc(Cl)cc2)c2ccc(OCc3ccc4ccccc4n3)cc12 [QUIFLAPON]	–	–	–	IC50 (Cytochrome P450 2C9): 500 nM
